Tcruzi prolif: T. cruzi intracellular proliferation inhibitors, primary screen, cell-based, beta-gal Tulahuen parasites, NIH3T3 host, luminescence. T. cruzi beta-gal in NIH3T3, GalScreen luminescence, 90 h. inhibition, % at 8.34 µM. 77,000 compounds, 5.9% hits. AID 624255, 2012;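 active means mean inhibition above about 93%, with at least 55% of replicates each passing it, limit read from the data, passing the limit was not always enough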
GASC1 inh: inhibitors of GASC-1 (KDM4C) histone demethylase, primary screen, biochemical, single concentration HTS | GST-KDM4C 2-372, H3K9me3 peptide, LANCE TR-FRET | inhibition, % at 12.5 µM | Lysine-specific demethylase 4C (Homo sapiens), Q9H3R0 | 96,000 compounds, 0.15% hits;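 active means mean replicate inhibition above about 25%, with at least 55% of replicates also reaching it, limit read from the data, passing the limit was not always enough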
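Test system: N-terminal GST-fused human GASC-1 (KDM4C) fragment, residues 2-372; quantity: GASC-1 enzyme at 10 nM final in reaction; dosing: single dose; schedule: 30 min demethylation and 1 h detection at room temperature; signal: LANCE TR-FRET, excitation 340 nm, emissions 618 and 671 nm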
IDH1 mut inh: inhibitors of IDH1 R132H reductase, primary screen, biochemical, plate reader, single point | inhibition, % at 10 µM | diaphorase/resazurin fluorescence, 60 min | AID 624101, 2012 | 70,000 compounds, 0.18% hits | Isocitrate dehydrogenase [NADP] cytoplasmic (Homo sapiens), O75874; in the data active means inhibition above about 34%;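 further: 0% = DMSO and 100% = no enzyme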
Target sequence (O75874 whole entry R132H): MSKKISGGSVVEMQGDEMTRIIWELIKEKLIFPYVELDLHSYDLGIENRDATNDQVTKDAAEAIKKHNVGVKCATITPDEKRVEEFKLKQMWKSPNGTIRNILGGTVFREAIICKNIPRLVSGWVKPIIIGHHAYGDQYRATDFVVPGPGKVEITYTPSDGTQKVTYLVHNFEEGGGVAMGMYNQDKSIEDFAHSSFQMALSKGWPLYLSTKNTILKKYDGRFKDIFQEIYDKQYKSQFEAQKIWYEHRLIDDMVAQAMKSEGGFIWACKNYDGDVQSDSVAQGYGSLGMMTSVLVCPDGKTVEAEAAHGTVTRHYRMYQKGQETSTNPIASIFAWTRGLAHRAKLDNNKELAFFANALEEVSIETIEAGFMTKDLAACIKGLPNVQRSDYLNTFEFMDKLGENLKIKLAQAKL
Pf Dd2 growth: P. falciparum Dd2 growth inhibitors, primary screen, SYBR Green fluorescence, single dose replicates | 72 h; hits give low values | activity change, % at 10 µM | 94,000 compounds, 2.3% hits | AID 1159554, 2015; in the data active means activity change below about -80%
* marks the source's active call; other numbers are inactive results; ? = inconclusive; nt = no result shown. Hits are enriched below; roughly 5.8% of the tested compounds scored in any of these assays.

SMILES	Tcruzi prolif	GASC1 inh	IDH1 mut inh	Pf Dd2 growth
C=C1C2=C(O[C@H](/C(C)=C/C(C)CC(C)CC)[C@@H](O)[C@@H]2O)C(=O)N1OC (stereo not given in full)	nt	nt	0	nt
COc1ccc(S(=O)(=O)N(C)C[C@H]2OCCCC[C@H](C)Oc3ccc(NS(=O)(=O)c4ccc(Cl)cc4)cc3C(=O)N([C@@H](C)CO)C[C@@H]2C)cc1	nt	-1	nt	-52
Cc1ccc(S(=O)(=O)NC(C)C(=O)Nc2ccc(I)cc2)cc1 (stereo not given)	nt	nt	0	nt
COc1cccc(S(=O)(=O)Nc2ccc3c(c2)[C@@H]2C[C@H](CC(=O)NCc4ccc(Cl)cc4)O[C@@H](CO)[C@@H]2O3)c1	66	-3	0	-82*
CO[C@@H]1CN(C)C(=O)c2cc(NC(=O)Cc3ccccc3)ccc2OC[C@H](C)N(C(=O)c2ccccc2F)C[C@@H]1C	-49	1	0	-82*
CCc1ccc(NC(=O)CSc2nnc(-c3ccc(Br)cc3)n2C)cc1	nt	nt	0	nt
C[C@H](CO)N1C[C@H](C)[C@H](CN(C)C(=O)C2CC2)Oc2cc(C#Cc3ccccc3)ccc2S1(=O)=O	89	-3	-1	-92*
COCC(=O)N(C)C[C@@H]1Oc2cc(C#Cc3ccccc3)ccc2S(=O)(=O)N([C@H](C)CO)C[C@@H]1C	16	-1	-4	-82*
O=C(CCCOc1ccc(Cl)cc1Cl)Nc1c[nH]c(=O)[nH]c1=O	nt	nt	0	nt
Cc1ccc(NC(=O)CCn2nc(-c3ccccc3)c3ccccc3c2=O)cc1	nt	nt	1	nt
CC(C)NC(=O)N1[C@H](CO)[C@H](c2ccc(C#CC3CCCC3)cc2)[C@@H]1C#N	93	-2	0	-40
Cc1ccc(-c2ccccc2[C@H]2[C@@H](C#N)N(C(=O)c3cccc(F)c3)[C@H]2CO)cc1	nt	0	nt	-91*
CCc1ccccc1NC(=O)CSc1ncnc2sc(C)c(C)c12	nt	nt	0	nt
COc1ccc2c3c(n(C)c2c1)[C@H](CO)N(C(=O)C1CC1)CC31CN(C(=O)C2CCOCC2)C1	nt	1	nt	-87*
CC(C)=CCc1c(O)c(CC=C(C)C)c2c(c1O)C(=O)CC(c1ccc(O)cc1O)O2 (stereo not given)	nt	nt	0	nt
C[C@@H]1CN([C@@H](C)CO)C(=O)c2cccc(NC(=O)Nc3ccccc3)c2O[C@H]1CN(C)Cc1ccc(C(=O)Nc2ccccc2N)cc1	89	-2	0	-87*
C=Cc1ccc(O[C@@H]2O[C@H](CO)[C@@H](O)[C@H](O)[C@H]2O[C@@H]2O[C@@H](C)[C@H](O)[C@@H](O)[C@H]2O)cc1	nt	nt	0	nt
COc1ccccc1C#Cc1ccc([C@@H]2[C@@H](CO)N(C(=O)C3CCCC3)[C@H]2C#N)cc1	nt	1	nt	-88*
COc1ccc(S(=O)(=O)N(C)C[C@H]2Oc3c(NC(=O)Nc4ccc5c(c4)OCO5)cccc3C(=O)N([C@@H](C)CO)C[C@H]2C)cc1	1	0	nt	-86*
C[C@@H]1CN([C@H](C)CO)C(=O)c2cc(NC(=O)NC3CCCCC3)ccc2O[C@@H](C)CCCCO[C@@H]1CN(C)C(=O)Nc1ccccc1	33	0	nt	-81*
C[C@H](CO)N1C[C@H](C)[C@H](CN(C)C(=O)Cc2ccccc2)OCc2ccccc2-c2c(n(C)c3ccccc23)C1=O	3	-1	0	-73
COCC(=O)N1CC2(C1)CN(Cc1cc(F)ccc1F)[C@H](CO)c1[nH]c3cc(OC)ccc3c12	nt	-1	nt	-87*
C[C@H]1CN([C@@H](C)CO)C(=O)c2c(c3ccccc3n2C)-c2ccccc2CO[C@@H]1CN(C)S(=O)(=O)c1ccc(C(F)(F)F)cc1	nt	-1	nt	?
O=C(CCN1C(=O)c2ccccc2C1=O)Nc1ccccc1C(=O)N1CCCC1	nt	nt	0	nt
C[C@@H]1CCCCO[C@@H](CN(C)CC2CCCCC2)[C@H](C)CN([C@H](C)CO)C(=O)c2cc(NC(=O)Nc3cccc4ccccc34)ccc2O1	120	-2	-3	-89*
SMILES	Tcruzi prolif	GASC1 inh	IDH1 mut inh	Pf Dd2 growth
C[C@H]1CN([C@@H](C)CO)S(=O)(=O)c2ccc(C#Cc3ccccn3)cc2O[C@H]1CN(C)C	nt	1	-8	5
C[C@@H]1CN([C@@H](C)CO)C(=O)c2cccc(NC(=O)Nc3ccc(F)cc3)c2O[C@@H]1CN(C)Cc1ccc(C(=O)Nc2ccccc2N)cc1	nt	-1	1	-92*
N#C[C@@H]1[C@H](c2ccc(C#CC3CCCCC3)cc2)[C@H](CO)N1C(=O)Nc1ccc(F)cc1	nt	-2	nt	-88*
CC(C)NC(=O)N1CCCCN2[C@H](C1)[C@@H](c1ccc(C#Cc3ccccc3)cc1)[C@@H]2CO	76	-1	nt	4
COC(=O)C1=C(C)NC2=C(C(=O)c3ccccc32)C1c1cc(Cl)c(OCc2ccc([N+](=O)[O-])cc2)c(OC)c1 (stereo not given)	nt	nt	0	nt
C[C@@H]1CN([C@@H](C)CO)C(=O)c2cc(Br)cnc2O[C@@H]1CN(C)C(=O)C1CCOCC1	-13	39*	19	42
Cc1noc(C)c1S(=O)(=O)Nc1ccc2c(c1)C(=O)N([C@@H](C)CO)C[C@@H](C)[C@@H](CN(C)C(=O)Nc1cccc3ccccc13)OCCCC[C@H](C)O2	73	0	nt	-87*
C[C@@H]1CN([C@H](C)CO)C(=O)c2cc(NC(=O)Cc3ccccc3)ccc2O[C@@H](C)CCCCO[C@@H]1CN(C)S(=O)(=O)c1ccc(F)cc1	73	0	0	-89*
Cc1ccc(S(=O)(=O)N(C)C[C@H]2Oc3c(NC(=O)CCCCCC(=O)Nc4ccccc4N)cccc3C(=O)N([C@@H](C)CO)C[C@H]2C)cc1	nt	0	0	-91*
C[C@@H]1CN([C@@H](C)CO)C(=O)c2cc(NC(=O)Nc3ccc(F)cc3)ccc2O[C@@H](C)CCCCO[C@@H]1CN(C)C(=O)C1CCCCC1	19	0	nt	-85*
C[C@@H]1CCCCO[C@H](CN(C)CC2CC2)[C@H](C)CN([C@@H](C)CO)C(=O)c2cc(NC(=O)C3CCCCC3)ccc2O1	nt	-1	3	nt
CCc1ccccc1NC(=O)CSc1nnc(-c2cccc(OC)c2)n1C	nt	nt	0	nt
C[C@H]1CCCCO[C@@H](CN(C)CC2CCCCC2)[C@@H](C)CN([C@@H](C)CO)C(=O)c2cc(NC(=O)Nc3ccccc3)ccc2O1	90	-1	-1	-83*
COc1cccc(S(=O)(=O)N(C)C[C@@H]2OCc3ccccc3-c3c(n(C)c4ccccc34)C(=O)N([C@@H](C)CO)C[C@@H]2C)c1	79	-4	0	-85*
COc1cccc(-c2cccc(-c3nc(C(=O)Nc4ccc(-c5ccccc5)cc4)cc4c3[C@@H](CCO)N(S(=O)C(C)(C)C)C4)c2)c1 (stereo not given in full)	nt	-3	nt	-84*
